What was measured:
[1] = molecular target: T1, Human immunodeficiency virus type 1 reverse transcriptase (Human immunodeficiency virus 1, UniProt Q72547); test: Inhibitory activity of compound dissolved in DMSO was determined against HIV-1 wild type reverse transcriptase (1-2 nM) by using [3H]dGTP (71 nM) as substrate, 50 mM Tris/HCl buffer, pH 7.8, incubated for 1 h at 37 degrees C
Procedure, shortened: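 Wild-type RT preincubated 15 min at room temperature with inhibitor. Final reaction: Tris/HCl 50 mM pH 7.8, NaCl 60 mM, MgCl2 2 mM, DTT 6 mM, GSH 2 mM, Chaps 0.02%, DMSO 3%, poly rC 179 nM, biotin-dG15 18 nM, dGTP 288 nM, 3H-dGTP 71 nM, enzyme 1–2 nM, inhibitor 10 μM–0.5 nM. Run 1 h at 37 °C, EDTA-quenched, read with streptavidin SPA beads.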

[2] = molecular target: T2, Human immunodeficiency virus type 1 reverse transcriptase (Human immunodeficiency virus 1, UniProt Q72547, K103N/Y181C); test: Inhibitory activity of compound dissolved in DMSO was determined against HIV-1 (K103N/Y181C) mutant reverse transcriptase (1-2 nM) by using [3H]-dGTP (71 nM) as substrate, 50 mM Tris/HCl buffer, pH 7.8, incubated for 1 hr at 37 degrees C
Procedure, shortened: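 RT at ≈3 nM preincubated 15 min at room temperature with inhibitor, then substrate added. Final mix: 50 mM Tris/HCl pH 7.8, 60 mM NaCl, 2 mM MgCl2, 6 mM DTT, 2 mM GSH, 0.02% Chaps, 3% DMSO, 179 nM poly rC, 18 nM biotin-dG15, 288 nM dGTP, 71 nM 3H-dGTP, 1–2 nM enzyme, inhibitor 10 μM–0.5 nM. Reaction 1 h at 37 °C, quenched with EDTA plus streptavidin SPA beads, CsCl added, scintillation counted.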

[3] = molecular target: T1, Human immunodeficiency virus type 1 reverse transcriptase; test: Effective concentration towards HIV-1 wild type reverse transcriptase activity by 50% measured in cellular assay
Procedure, shortened: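 C8166 T-lymphocytes infected at MOI 0.001 with wild-type HIV-1, then cultured 3 days with serial compound dilutions in RPMI 1640 containing 10% FBS, gentamycin and 10 μM β-mercaptoethanol. Supernatants pooled from eight replicate wells. Extracellular p24 measured by antigen immunoassay.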

[4] = molecular target: T2, Human immunodeficiency virus type 1 reverse transcriptase; test: Effective concentration towards HIV-1 K103N/Y181C mutant reverse transcriptase activity by 50% measured in cellular assay
Procedure, shortened: (§1)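 C8166 T-lymphocytes infected at MOI 0.001 with HIV-1 carrying wild-type or mutant RT, then grown 3 days with serial compound dilutions in RPMI 1640 + 10% FBS, 10 μg/mL gentamycin, 10 μM β-mercaptoethanol (also the diluent). Supernatant pooled from eight replica wells; extracellular p24 measured by HIV-1 p24 antigen kit.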

Caco-2 = test: Caco-2 permeability upon incubation at 37 degrees C for 180 minutes; type: functional, Homo sapiens
Procedure, shortened: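 Cells grown on 12-well Transwell membranes and exposed to test solution for 180 min at 37 °C. Receiving-side (basolateral, A to B) samples analysed by HPLC. Apparent permeability = (ΔQ/Δt)/(A·C0), where ΔQ/Δt is the transport rate, A the monolayer area and C0 the initial donor concentration.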

in vitro = conditions: male, human, liver microsomes
[5] = Clearance is determined in dog after intravenous administration at 1 mg/kg; type: ADME, organism-based, Canis lupus familiaris; design: dose 1 mg/kg, route intravenous; conditions: in vivo
Procedure, shortened: (§2)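 Intravenous bolus at 1 mg/kg to overnight-fasted male Sprague-Dawley rats, beagle dogs or rhesus monkeys. Vehicle: N,N-dimethylacetamide/0.9% aqueous NaCl (30:70). Animals restrained during sampling. Plasma extracts analysed by HPLC. Parameters derived by noncompartmental analysis.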

[6] = Bioavailability is determined in rat after oral administration at 5 mg/kg; conditions: in vivo
C8166 [7] = test: Inhibition of HIV replication in T-lymphocyte cell line C8166 infected with K103N/L100I mutant reverse transcriptase upon incubation with the compound for 3 days; type: functional, Homo sapiens; procedure, shortened: as §1
C8166 [8] = test: Inhibition of HIV replication in T-lymphocyte cell line C8166 infected with Y188L mutant reverse transcriptase upon incubation with the compound for 3 days; type: functional, Homo sapiens; procedure, shortened: as §1
[9] = Steady state volume of distribution is determined in monkey after intravenous administration at 1 mg/kg; type: ADME, organism-based; design: dose 1 mg/kg, route intravenous; conditions: cercopithecidae, in vivo, read-out: Vss; procedure, shortened: as §2
Cytochrome P450 2C19 = Cytochrome P450 2C19 (Homo sapiens, UniProt P33261); test: Inhibitory concentration (1.5 mM) against human CYP450 2C19 dissolved in acetonitrile/methanol
Cytochrome P450 2C19, sequence (P33261 whole entry): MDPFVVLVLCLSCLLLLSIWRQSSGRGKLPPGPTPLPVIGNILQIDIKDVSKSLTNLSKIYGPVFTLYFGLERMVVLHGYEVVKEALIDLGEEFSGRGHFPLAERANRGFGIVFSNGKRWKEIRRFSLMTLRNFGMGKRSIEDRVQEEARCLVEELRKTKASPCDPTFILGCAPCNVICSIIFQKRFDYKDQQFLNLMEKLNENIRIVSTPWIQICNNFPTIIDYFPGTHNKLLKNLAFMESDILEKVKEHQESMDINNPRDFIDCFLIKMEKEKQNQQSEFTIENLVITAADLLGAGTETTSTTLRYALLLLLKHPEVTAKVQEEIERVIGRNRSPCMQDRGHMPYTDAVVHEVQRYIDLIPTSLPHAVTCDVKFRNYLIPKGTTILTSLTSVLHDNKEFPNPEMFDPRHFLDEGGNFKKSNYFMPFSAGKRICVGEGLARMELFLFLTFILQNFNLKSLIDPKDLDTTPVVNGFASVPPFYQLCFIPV

[10] = Area under curve is determined in dog after oral administration 5 mg/kg; conditions: in vivo
[11] = Clearance is determined in monkey after intravenous administration 1 mg/kg; type: ADME, organism-based; design: dose 1 mg/kg, route intravenous; conditions: cercopithecidae, in vivo; procedure, shortened: as §2
C8166 [12] = test: Inhibition of HIV replication in T-lymphocyte cell line C8166 infected with V106A mutant reverse transcriptase upon incubation with the compound for 3 days; type: functional, Homo sapiens; procedure, shortened: as §1
C8166 [13] = test: Inhibition of HIV replication in T-lymphocyte cell line C8166 infected with K103N/V108I mutant reverse transcriptase upon incubation with the compound for 3 days; type: functional, Homo sapiens; procedure, shortened: as §1
[14] = Steady state volume of distribution is determined in dog after intravenous administration 1 mg/kg; type: ADME, organism-based, Canis lupus familiaris; design: dose 1 mg/kg, route intravenous; conditions: in vivo, read-out: Vss; procedure, shortened: as §2
[15] = Concentration maximum is determined in dog after oral administration 5 mg/kg; conditions: in vivo
[16] = Half-life is determined in dog after intravenous administration 1 mg/kg; type: ADME, organism-based, Canis lupus familiaris; design: dose 1 mg/kg, route intravenous; conditions: in vivo; procedure, shortened: as §2
Cytochrome P450 3A4 [17] = molecular target: T3, Cytochrome P450 3A4 (Homo sapiens, UniProt P08684); test: Inhibitory concentration (1.5 mM) against human CYP450 3A4 dissolved in acetonitrile/methanol using 7-Benzyloxy-quinoline (BQ) as fluorogenic substrate
T3 sequence (P08684 whole entry): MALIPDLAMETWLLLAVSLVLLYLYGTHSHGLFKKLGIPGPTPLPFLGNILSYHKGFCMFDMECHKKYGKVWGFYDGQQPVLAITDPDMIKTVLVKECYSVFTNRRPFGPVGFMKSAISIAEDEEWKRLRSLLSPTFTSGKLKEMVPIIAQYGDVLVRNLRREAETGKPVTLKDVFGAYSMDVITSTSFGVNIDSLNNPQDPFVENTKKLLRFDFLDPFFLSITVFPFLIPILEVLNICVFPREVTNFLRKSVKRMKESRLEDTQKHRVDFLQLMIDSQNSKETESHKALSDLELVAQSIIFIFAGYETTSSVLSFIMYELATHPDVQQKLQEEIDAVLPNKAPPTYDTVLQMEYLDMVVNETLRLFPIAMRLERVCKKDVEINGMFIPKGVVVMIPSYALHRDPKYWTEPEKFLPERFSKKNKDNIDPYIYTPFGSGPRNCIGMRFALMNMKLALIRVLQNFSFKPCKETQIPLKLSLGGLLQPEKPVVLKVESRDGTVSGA

[18] = Half-life is determined in rat after intravenous administration at 1 mg/kg; type: ADME, organism-based; design: dose 1 mg/kg, route intravenous; conditions: in vivo; procedure, shortened: as §2
[19] = Concentration maximum is determined in rat after oral administration at 5 mg/kg; conditions: in vivo
[20] = Area under curve is determined in monkey after oral administration at 5 mg/kg; conditions: cercopithecidae, in vivo
Cytochrome P450 2C9 = Cytochrome P450 2C9 (Homo sapiens, UniProt P11712)
Cytochrome P450 2C9, sequence (P11712 whole entry): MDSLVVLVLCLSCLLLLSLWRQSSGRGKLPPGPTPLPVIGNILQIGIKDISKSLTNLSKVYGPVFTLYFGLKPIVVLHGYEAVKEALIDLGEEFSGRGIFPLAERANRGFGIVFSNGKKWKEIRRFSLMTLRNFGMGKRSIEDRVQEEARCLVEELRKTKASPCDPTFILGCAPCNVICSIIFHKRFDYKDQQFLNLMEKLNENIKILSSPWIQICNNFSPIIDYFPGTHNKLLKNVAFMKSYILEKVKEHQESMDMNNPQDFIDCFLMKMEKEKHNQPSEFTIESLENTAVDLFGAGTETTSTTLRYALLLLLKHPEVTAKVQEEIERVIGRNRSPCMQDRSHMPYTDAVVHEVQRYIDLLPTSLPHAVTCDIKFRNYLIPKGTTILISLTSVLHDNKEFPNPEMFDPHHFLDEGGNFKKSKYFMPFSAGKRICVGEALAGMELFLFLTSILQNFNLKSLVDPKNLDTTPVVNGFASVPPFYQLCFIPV

Cytochrome P450 3A4 [21] = molecular target: T3, Cytochrome P450 3A4
[22] = Bioavailability is determined in dog after oral administration 5 mg/kg; conditions: in vivo
[23] = Clearance is determined in rat after intravenous administration at 1 mg/kg; type: ADME, organism-based; design: dose 1 mg/kg, route intravenous; conditions: in vivo; procedure, shortened: as §2
Cytochrome P450 1A2 = molecular target: T4, Cytochrome P450 1A2 (Homo sapiens, UniProt P05177); test: Inhibitory concentration (1.5 mM) against human CYP450 1A2 dissolved in acetonitrile/methanol
T4 sequence (P05177 whole entry): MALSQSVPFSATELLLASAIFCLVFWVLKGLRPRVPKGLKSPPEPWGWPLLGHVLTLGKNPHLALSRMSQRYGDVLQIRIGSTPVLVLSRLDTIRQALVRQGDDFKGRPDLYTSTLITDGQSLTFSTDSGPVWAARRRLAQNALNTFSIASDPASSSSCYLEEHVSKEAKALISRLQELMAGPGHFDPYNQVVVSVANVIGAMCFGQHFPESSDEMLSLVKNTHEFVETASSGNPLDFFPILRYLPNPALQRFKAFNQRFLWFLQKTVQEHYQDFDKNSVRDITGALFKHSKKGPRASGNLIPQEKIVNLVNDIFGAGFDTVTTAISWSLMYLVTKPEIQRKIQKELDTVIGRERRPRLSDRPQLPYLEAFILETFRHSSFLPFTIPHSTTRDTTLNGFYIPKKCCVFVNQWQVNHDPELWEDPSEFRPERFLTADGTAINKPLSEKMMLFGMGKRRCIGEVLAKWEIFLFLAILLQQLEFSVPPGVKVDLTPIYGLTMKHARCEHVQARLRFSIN

C8166 [24] = test: Inhibition of HIV replication in T-lymphocyte cell line C8166 infected with K103N/P225H mutant reverse transcriptase upon incubation with the compound for 3 days; type: functional, Homo sapiens; procedure, shortened: as §1
[25] = Area under curve is determined in rat after oral administration at 5 mg/kg; conditions: in vivo
[26] = Half-life is determined in monkey after intravenous administration at 1 mg/kg; type: ADME, organism-based; design: dose 1 mg/kg, route intravenous; conditions: cercopithecidae, in vivo; procedure, shortened: as §2
[27] = Steady state volume of distribution in rat after intravenous administration 1 mg/kg; type: ADME, organism-based; design: dose 1 mg/kg, route intravenous; conditions: in vivo, read-out: Vss; procedure, shortened: as §2
[28] = Bioavailability is determined in monkey after oral administration at 5 mg/kg; conditions: cercopithecidae, in vivo
[29] = Maximum concentration is determined in monkey after oral administration at 5 mg/kg; conditions: cercopithecidae, in vivo
Cytochrome P450 2D6 = Cytochrome P450 2D6 (Homo sapiens, UniProt P10635); test: Inhibitory concentration (1.5 mM) against human CYP450 2D6 dissolved in acetonitrile/methanol
Cytochrome P450 2D6, sequence (P10635 whole entry): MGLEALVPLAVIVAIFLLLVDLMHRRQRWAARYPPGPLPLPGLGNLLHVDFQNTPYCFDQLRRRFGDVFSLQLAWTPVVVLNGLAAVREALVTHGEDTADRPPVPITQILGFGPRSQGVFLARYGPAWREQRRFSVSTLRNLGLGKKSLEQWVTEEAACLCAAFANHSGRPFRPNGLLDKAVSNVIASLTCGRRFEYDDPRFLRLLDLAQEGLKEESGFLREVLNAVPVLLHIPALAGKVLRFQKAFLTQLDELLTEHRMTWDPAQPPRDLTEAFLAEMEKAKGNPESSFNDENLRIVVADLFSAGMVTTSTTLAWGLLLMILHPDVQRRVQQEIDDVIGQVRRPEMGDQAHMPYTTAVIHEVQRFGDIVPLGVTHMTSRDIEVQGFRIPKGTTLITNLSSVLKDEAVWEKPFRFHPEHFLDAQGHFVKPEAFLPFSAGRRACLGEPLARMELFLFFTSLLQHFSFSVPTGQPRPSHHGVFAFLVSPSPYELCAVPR

CCN1c2ncc(CCOc3ccc4cc(C(=O)O)ccc4c3)cc2C(=O)N(C)c2cccnc21
IC50 [1]: 14 nM | IC50 [2]: 1100 nM

CCN1c2ncc(CCOc3ccc(C(=O)O)cc3C)cc2C(=O)N(C)c2ccc(OC)nc21
IC50 [1]: 15 nM | EC50 [3]: 1.9 nM | IC50 [2]: 300 nM | EC50 [4]: 15 nM

CCN1c2ncc(CCOc3ccc4c(C(=O)O)cccc4c3)cc2C(=O)N(C)c2cccnc21
IC50 [1]: 63 nM | IC50 [2]: 4000 nM

CCN1c2ncc(CCOc3ccc(C(=O)O)c4ccccc34)cc2C(=O)N(C)c2cccnc21
IC50 [1]: 27 nM | IC50 [2]: 194 nM

CCN1c2ncc(CCOc3ccc(C(=O)O)cc3C)cc2C(=O)N(C)c2ccc(C)nc21
IC50 [1]: 19 nM | EC50 [3]: 1.3 nM | IC50 [2]: 280 nM | EC50 [4]: 33 nM

CCN1c2ncc(CCOc3ccc(C(=O)O)cc3C)cc2C(=O)N(C)c2ccc(Cl)nc21
IC50 [1]: 10 nM | EC50 [3]: 1.6 nM | IC50 [2]: 64 nM | EC50 [4]: 8.1 nM

CCN1c2ncc(CCOc3ccc(CCC(=O)O)cc3C)cc2C(=O)N(C)c2cccnc21
IC50 [1]: 22 nM | Caco-2 A-B (Caco-2): 4.69e-05 cm/s | EC50 [3]: 5.5 nM | IC50 [2]: 200 nM | EC50 [4]: 101 nM | half-life at 10 µM (in vitro): 3.43 h

CCN1c2ncc(CCOc3ccc(C(=O)O)cc3)cc2C(=O)N(C)c2cccnc21
IC50 [1]: 95 nM | EC50 [3]: 3.3 nM | IC50 [2]: 4480 nM | EC50 [4]: 162 nM | half-life at 10 µM (in vitro): 1.27 h

CCc1cc(C(=O)O)ccc1OCCc1cnc2c(c1)C(=O)N(C)c1cccnc1N2CC
IC50 [1]: 19 nM | EC50 [3]: 2.2 nM | IC50 [2]: 430 nM | EC50 [4]: 24 nM

CCN1c2ncc(CCOc3ccc(C(=O)O)cc3Br)cc2C(=O)N(C)c2cccnc21
IC50 [1]: 18 nM | EC50 [3]: 3.2 nM | IC50 [2]: 300 nM | EC50 [4]: 35 nM

CCN1c2ncc(CCOc3ccc(C(=O)O)cc3C)cc2C(=O)N(C)c2cccnc21
clearance [5]: 10 mL/min/kg | bioavailability [6]: 46% | Antiviral activity (C8166 [7]): 4 nM | IC50 [1]: 17 nM | Caco-2 A-B (Caco-2): 2.75e-05 cm/s | Antiviral activity (C8166 [8]): 172 nM | EC50 [3]: 1.6 nM | Vd [9]: 1 L/kg | IC50 (Cytochrome P450 2C19): 2000 nM | AUC [10]: 20 uMh | clearance [11]: 24 mL/min/kg | Antiviral activity (C8166 [12]): 36 nM | Antiviral activity (C8166 [13]): 5 nM | Vd [14]: 2.5 L/kg | Cmax [15]: 16 µM | half-life [16]: 5.9 h | IC50 (Cytochrome P450 3A4 [17]): > 30000 nM | IC50 [2]: 221 nM | half-life [18]: 11 h | Cmax [19]: 6.5 µM | AUC [20]: 3.4 uMh | IC50 (Cytochrome P450 2C9): 10000 nM | EC50 [4]: 15 nM | IC50 (Cytochrome P450 3A4 [21]): 24000 nM | bioavailability [22]: 115% | clearance [23]: 7.1 mL/min/kg | IC50 (Cytochrome P450 1A2): > 30000 nM | Antiviral activity (C8166 [24]): 5 nM | AUC [25]: 12 uMh | half-life [26]: 1.3 h | Vd [27]: 4.6 L/kg | half-life at 10 µM (in vitro): 2.23 h | bioavailability [28]: 43% | Cmax [29]: 1.5 µM | IC50 (Cytochrome P450 2D6): > 30000 nM

CCN1c2ncc(CCOc3ccc(CC(=O)O)cc3C)cc2C(=O)N(C)c2cccnc21
IC50 [1]: 23 nM | Caco-2 A-B (Caco-2): 1.84e-05 cm/s | EC50 [3]: 12 nM | IC50 [2]: 370 nM | EC50 [4]: 139 nM | half-life at 10 µM (in vitro): 3.6 h

CCN1c2ncc(CCOc3ccc(C(=O)O)cc3C)cc2C(=O)N(C)c2ccc(F)nc21
Antiviral activity (C8166 [7]): 3 nM | IC50 [1]: 15 nM | Antiviral activity (C8166 [8]): 27 nM | EC50 [3]: 1.5 nM | Antiviral activity (C8166 [12]): 27 nM | Antiviral activity (C8166 [13]): 4 nM | IC50 [2]: 150 nM | EC50 [4]: 14 nM | Antiviral activity (C8166 [24]): 2 nM

CCN1c2ncc(CCOc3cccc4c(C(=O)O)cccc34)cc2C(=O)N(C)c2cccnc21
IC50 [1]: 60 nM | IC50 [2]: 550 nM
